{"source": "paper PMC5940653", "about": "(Leukemia, 2018)", "system": "STAT3/5 phosphorylation in NK-S1 cells", "test": "Wash-out assay", "assay_type": "cell-based", "details": "NK-S1, 1.0 μM pre-treatment for 2 h", "method_in_brief": "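NK-S1 cells were grown in DMEM with 10% FBS and 10% equine serum, seeded at 2.5 × 10^6 per well, and exposed to 1.0 µM test compound or DMSO for 2 h. Cells were washed twice in PBS and resuspended in complete medium without inhibitor. They were harvested at washout and 0.5, 1, 2 and 4 h later. Phospho- and total STAT3/5 were immunoblotted, 15 μg protein per lane.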", "data": [{"smiles": "C[C@@H]1CCN(C(=O)CC#N)C[C@@H]1N(C)c1ncnc2[nH]ccc12", "note": "[Tofacitinib]", "values": [{"measurement": "recovery of phosphorylated STAT3/5 activity post inhibitor washout", "result": "within half an hour"}]}]}
